4 molecules from ChEMBL document CHEMBL1129629, “Orally active, nonpeptide vasopressin V2 receptor antagonists: a novel series of 1-[4-(benzoylamino)benzoyl]-2,3,4,5-tetrahydro-1H-benzazepines and related compounds” (J Med Chem, 1996) can be followed below.

The term pIC50 denotes the IC50 on a negative log10 scale, so that one unit is a factor of ten.

Test [1] deals with T1, Vasopressin V1a receptor (Rattus norvegicus, UniProt P30560). Kind of test: Compound was tested for its ability to displace [3H]AVP from its specific binding sites in Rat liver (AVP-V1a receptor). Put shortly:
(§1)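 Radioligand competition with [3H]AVP on plasma membrane preparations, rat liver for V1a and rat kidney for V2. […] Assays run in duplicate. Reported intraassay variation is under 3% and interassay variation under 20%.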

Test [2] concerns the target T2, Vasopressin V2 receptor (Rattus norvegicus, UniProt Q00788). Kind of test: Compound was tested for its ability to displace [3H]AVP from its specific binding sites in rat Kidney (AVP-V2 receptor). Put shortly:
as §1

Test [3] has as its system Rattus norvegicus. Kind of test: UV values mean 2-h urine volume (mL) when the compound was administered orally at a dose of 10 mg/kg. The class given is functional. Conditions: route oral. Put shortly:
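Conscious rats dosed orally at 10 mg/kg, with urine voided spontaneously. The value is urine volume (mL) collected over the first 2 h, given as mean ± SEM of 4 rats and set against control rats (n = 4).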

Test [4] concerns Rattus norvegicus. Kind of test: Dose(mg/kg) required for a 3-fold increase in the 2-h urine volume over the control rats. The class given is functional. Put shortly:
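Hydrated conscious rats, compound given orally at three or four doses. Spontaneously voided urine collected every 2 h over 8 h. ED3 (mg/kg) read from the dose–response curve as the dose giving a 3-fold rise in 2-h urine volume over control rats. ">" means no 3-fold rise at the highest dose tested.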

For test [5], the target named is T1, Vasopressin V1a receptor. Kind of test: Displacement of [3H]AVP from AVP-V1a receptor binding site in rat liver. In outline: as §1
(In general: Loss of bound radioactivity is the signal in a displacement assay; it reports binding, not function.)

Test [6] concerns the target T2, Vasopressin V2 receptor. Kind of test: Displacement of [3H]-AVP from its AVP-V2 receptor binding site in rat kidney. In outline:
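Radioligand competition with [3H]AVP on plasma membrane preparations, rat liver for V1a and rat kidney for V2. Assays run in duplicate. Reported intraassay variation is under 3% and interassay variation under 20%.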

pIC50: −log10 of the molar value.

T1 sequence (P30560 whole entry): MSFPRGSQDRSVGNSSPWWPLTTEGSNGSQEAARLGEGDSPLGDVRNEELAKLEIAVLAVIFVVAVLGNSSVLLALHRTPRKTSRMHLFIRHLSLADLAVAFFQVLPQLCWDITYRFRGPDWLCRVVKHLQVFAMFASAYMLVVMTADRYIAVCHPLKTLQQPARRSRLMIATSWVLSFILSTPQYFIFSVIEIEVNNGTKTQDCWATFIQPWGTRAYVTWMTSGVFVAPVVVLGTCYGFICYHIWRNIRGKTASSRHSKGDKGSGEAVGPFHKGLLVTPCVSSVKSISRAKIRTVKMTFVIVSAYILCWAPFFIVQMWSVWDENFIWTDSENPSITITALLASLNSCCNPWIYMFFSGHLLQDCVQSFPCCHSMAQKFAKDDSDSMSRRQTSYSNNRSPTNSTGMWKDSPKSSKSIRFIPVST
T2 sequence (Q00788 whole entry): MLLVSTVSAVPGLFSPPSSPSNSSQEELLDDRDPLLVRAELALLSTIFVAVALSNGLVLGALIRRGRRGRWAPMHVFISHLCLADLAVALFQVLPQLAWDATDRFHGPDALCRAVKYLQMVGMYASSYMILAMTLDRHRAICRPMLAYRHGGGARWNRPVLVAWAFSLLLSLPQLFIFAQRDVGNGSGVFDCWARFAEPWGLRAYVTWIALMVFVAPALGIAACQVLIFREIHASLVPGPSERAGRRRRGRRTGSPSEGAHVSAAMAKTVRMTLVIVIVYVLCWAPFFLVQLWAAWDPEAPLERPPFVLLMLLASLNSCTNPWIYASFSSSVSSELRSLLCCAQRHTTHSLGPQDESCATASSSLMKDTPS

For the molecule `O=C(Nc1ccc(C(=O)N2CCCCc3ccccc32)cc1)Oc1ccccc1`, the pIC50 at Vasopressin V1a receptor [1] was 5.11; on Vasopressin V2 receptor [2] it was 6.10.
For the molecule `CCCNC1CCCN(C(=O)c2ccc(NC(=O)c3ccccc3C)cc2)c2ccccc21` (stereo not drawn), the Activity with Rattus norvegicus [3] was 5.6 mL. The molecule further came in with an ED3 in the test with Rattus norvegicus [4] of 6.6 mg/kg. Further, the pIC50 on Vasopressin V1a receptor [5] is 6.05; on Vasopressin V2 receptor [6], 7.30.
In turn, `CN(C)C1CCCN(C(=O)c2ccc(NC(=O)c3ccccc3Cl)cc2)c2ccccc21` (stereo not drawn) had an Activity in the test on Rattus norvegicus [3] of 7 mL. Besides, in the test with Rattus norvegicus [4], the ED3 turned out to be 4.2 mg/kg. The pIC50 on Vasopressin V1a receptor [5] was 5.52; at Vasopressin V2 receptor [6], 7.57.
For the molecule `CC(=O)O/N=C1\CCCN(C(=O)c2ccc(NC(=O)c3ccccc3C)cc2)c2ccccc21`, the pIC50 was 5.64 on Vasopressin V1a receptor [1] and 7.24 on Vasopressin V2 receptor [2]. This molecule showed an ED3 in the test on Rattus norvegicus [4] of more than 30 mg/kg.
